Results gathered from unrelated publications.
Lines come from different studies, so protocols differ. Values after ≈ are worked out from the molar mass of the structure shown.

| Structure (SMILES) | tested on | assay | system | conditions | endpoint | result |
| --- | --- | --- | --- | --- | --- | --- |
| O=C(Nc1ccccc1F)c1cc2c(=O)n3ccccc3nc2n1Cc1ccccc1 | Severe acute respiratory syndrome coronavirus 2 | viral replication | Vero | 0.1 µM | inhibition | 87.2% |
| O=[N+]([O-])c1ccc(C2=[N+]([O-])c3ccccc3N3CCN=C23)cc1 | Clostridioides difficile | microbial growth | – | – | MIC50 | ≤ 0.06 µg/mL |
| O=C(/C=C/c1ccc(O)c(O)c1/C=C/c1ccc(O)c(O)c1)O[C@H](Cc1ccc(O)c(O)c1)C(=O)O | Severe acute respiratory syndrome coronavirus 2 | cytopathic effect, inhibitor | Vero C1008 | 12.5 µM | inhibition | 0% |
| CCN(CCO)CCCC(C)Nc1ccnc2cc(Cl)ccc12 (stereo not drawn) | Severe acute respiratory syndrome coronavirus 2 | viral replication, inhibitor | A549-ACE2 | – | IC50 | 871 nM |
| C=C[C@@](C)(/C=C/c1ccc(O)cc1)CCC=C(C)C | Severe acute respiratory syndrome coronavirus 2 | cytopathic effect | Vero C1008 | 6.25 µM | inhibition | 0% |
| C=CCNC1=C2C[C@@H](C)C[C@H](OC)[C@H](O)[C@@H](C)/C=C(\C)[C@H](OC(N)=O)[C@@H](OC)/C=C\C=C(/C)C(=O)NC(=C(C)C1=O)C2=O | ARPE-19 | cell growth or viability, MTT | – | – | IC50 | > 20000 nM |
| CN(Cc1cc(Br)cc(Br)c1N)C1CCCCC1 | Severe acute respiratory syndrome coronavirus 2 | viral replication, inhibitor | A549-ACE2 | – | IC50 | 1320 nM |
| CCc1ccc(NC(=O)c2cc3c(=O)n4ccccc4nc3n2C)cc1 | Severe acute respiratory syndrome coronavirus 2 | viral replication | Vero | 10 nM | inhibition | 6.1% |
| CC(C)(C)[C@]1(O)CCN2C[C@@H]3c4ccccc4CCc4cccc(c43)[C@H]2C1 | Severe acute respiratory syndrome coronavirus 2 | viral replication | Vero C1008 | – | IC50 | 6610 nM |
| Cc1ccc(NC(=O)c2cc3c(=O)n4cccc(C)c4nc3n2C)cc1Cl | Severe acute respiratory syndrome coronavirus 2 | viral replication | Vero | 10 µM | inhibition | 94.8% |
| CCN(CC)CCCC(C)Nc1ccnc2cc(Cl)ccc12 (stereo not drawn) | Severe acute respiratory syndrome coronavirus 2 | viral replication, inhibitor | Vero C1008 | – | IC50 | 1580 nM |
| Cn1c(C(=O)Nc2ccc3c(c2)OCCO3)cc2c(=O)n3ccccc3nc21 | Severe acute respiratory syndrome coronavirus 2 | viral replication | Vero | 1 nM | inhibition | 5.41% |
| [O-][N+]1=C(c2ccc(Cl)cc2)C2=NCCN2c2ccccc21 | Clostridioides difficile | microbial growth | – | – | MIC50 | 0.25 µg/mL (≈ 0.84 µM) |
| Nc1ccn([C@@H]2CS[C@H](CO)O2)c(=O)n1 | Hepatitis B virus | viral replication, qPCR | HepG2.2.15 | 14 days | IC50 | 50 nM |
| OC(CCN1CCCCC1)(c1ccccc1)C1CCCCC1 (stereo not drawn) | Severe acute respiratory syndrome coronavirus 2 | viral replication | A549-ACE2 | – | IC50 | 3160 nM |
| Cc1cc(NC(=O)c2cc3c(=O)n4cccc(C)c4nc3n2C)ccc1Br | Severe acute respiratory syndrome coronavirus 2 | viral replication | Vero | 1 nM | inhibition | 5.51% |
| COc1c2c(cc3c1OCO3)[C@]13C=C[C@H](OC)C[C@@H]1[N@](C2)C[C@H]3OC(=O)c1ccc2ccccc2c1 | PANC-1 | cell growth or viability, WST-1 | – | – | IC50 | > 10000 nM |
| CC(C)=CCc1c(O)ccc(C(=O)/C=C/c2ccc(O)cc2)c1O | Severe acute respiratory syndrome coronavirus 2 | cytopathic effect, inhibitor | Vero C1008 | 3.125 µM | inhibition | 0% |
| CC(=O)c1cccc(NC(=O)c2cc3c(=O)n4ccccc4nc3n2C)c1 | Severe acute respiratory syndrome coronavirus 2 | viral replication | Vero | 1 µM | inhibition | 93.7% |
| N#C[C@]1(CO)O[C@@H](n2cc(F)c3c(N)ncnc32)C[C@@H]1O | Hepatitis B virus | viral replication, qPCR | HepG2.2.15 | 14 days | IC50 | 26 nM |
| COc1ccc(C[C@@H]2c3cc(Oc4cc(C[C@@H]5c6cc(O)c(OC)cc6CCN5C)ccc4O)c(OC)cc3CCN2C)cc1 | Severe acute respiratory syndrome coronavirus 2 | cytopathic effect | Vero C1008 | 1.562 µM | inhibition | 0% |
| CN1CCN(CCc2ccc(Cl)c(Cl)c2)CC1 | Severe acute respiratory syndrome coronavirus 2 | viral replication, inhibitor | A549-ACE2 | – | IC50 | 2510 nM |
| Cc1ncc([N+](=O)[O-])n1CCO | Clostridioides difficile | microbial growth | – | – | MIC90 | 0.25 µg/mL (≈ 1.46 µM) |
| CN1CCN(C2=Nc3ccccc3Oc3ccc(Cl)cc32)CC1 | Severe acute respiratory syndrome coronavirus 2 | viral replication, inhibitor | A549-ACE2 | – | IC50 | 5750 nM |
| CCC(CC)COC(=O)[C@H](C)N[P@](=O)(OC[C@H]1O[C@@](C#N)(c2ccc3c(N)ncnn23)[C@H](O)[C@@H]1O)Oc1ccccc1 | Severe acute respiratory syndrome coronavirus 2 | viral replication | Vero | 0.1 µM | inhibition | 64.7% |
| CC(=O)[C@H]1CC[C@H]2[C@@H]3CCC4=CC(=O)CC[C@]4(C)[C@H]3CC[C@]12C | Severe acute respiratory syndrome coronavirus 2 | viral replication | Vero C1008 | – | IC50 | 9330 nM |
| O=C(O[C@@H]1Cc2c(O)cc(O)cc2O[C@@H]1c1cc(O)c(O)c(O)c1)c1cc(O)c(O)c(O)c1 | Severe acute respiratory syndrome coronavirus 2 | cytopathic effect | Vero C1008 | 0.7812 µM | inhibition | 0% |
